High-throughput results as filed in PubChem.
In the library only some 3.2% were active in any assay of this set; here they are far more common.
LEDGF integ inh = blockers of LEDGF/p75-dependent integrase strand transfer – biochemical, TR-FRET, high throughput, primary screen; TR-FRET IN-LEDGF/p75 DNA integration, Eu/Cy5; HIV-1 integrase (with human LEDGF/p75); AID 743269, 2014; inhibition, % at 3.7 µM; 370,000 tested, 0.64% active;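 active = inhibition above the screen-wide mean plus 3 SD, cut at about 13% in these data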;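 also: signal is the Cy5 over europium emission ratio at 671 and 618 nm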
HTRA1 inh = HTRA1 serine protease inhibitors, primary screen, biochemical, fluorescence polarization, HTS; Q92743; 340,000 tested, 0.5% active; AID 504803, 2011; recombinant HTRA1, FP-rhodamine activity-based probe; inhibition, % at 5.96 µM; in the data active = inhibition above about 36%
rCAG binder = binders of r(CAG) RNA repeats, primary screen, biochemical, fluorescence; r(CAG) RNA repeat, TO-PRO-1 dye displacement fluorescence; inhibition, % at 3 µM; 370,000 tested, 1.3% active; AID 651821, 2012;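 active = inhibition above the plate cutoff, the mean of all test compounds on that plate plus 3 SD, cut at about 35% in these data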;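 also: higher means more dye released from RNA so lower well fluorescence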
DAGLB inh = DAGLB lipase inhibitors, primary screen, biochemical, fluorescence, HTS; inhibition, % at 5.17 µM; HEK293T DAGLB membrane lysate, EnzChek fluorogenic substrate; AID 504411, 2011; Diacylglycerol lipase-beta (Homo sapiens), Q8NCG7; 340,000 tested, 0.059% active; in the data active = inhibition above about 34%
PRMT1 FP inh = PRMT1 methyltransferase inhibitors, primary screen, biochemical, fluorescence polarization | inhibition, % at 2.79 µM | 370,000 tested, 1.3% active | AID 652257, 2013 | recombinant PRMT1, activity-based probe fluorescence polarization | Protein arginine N-methyltransferase 1 (Homo sapiens), Q99873;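 active = inhibition above about 21% made by adding two undisclosed values, limit read from the data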
mABHD4 FP = ABHD4 inhibitors, primary screen, biochemical, fluorescence polarization, mouse. purified mABHD4, FP-Rh probe fluorescence polarization. inhibition, % at 8.92 µM. (Lyso)-N-acylphosphatidylethanolamine lipase (Mus musculus), Q8VD66. 370,000 tested, 0.54% active;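 active = inhibition exceeding the mean over every tested compound plus 3 SD, cut at about 30% in these data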
Target sequence (Q8VD66 whole entry, looked up): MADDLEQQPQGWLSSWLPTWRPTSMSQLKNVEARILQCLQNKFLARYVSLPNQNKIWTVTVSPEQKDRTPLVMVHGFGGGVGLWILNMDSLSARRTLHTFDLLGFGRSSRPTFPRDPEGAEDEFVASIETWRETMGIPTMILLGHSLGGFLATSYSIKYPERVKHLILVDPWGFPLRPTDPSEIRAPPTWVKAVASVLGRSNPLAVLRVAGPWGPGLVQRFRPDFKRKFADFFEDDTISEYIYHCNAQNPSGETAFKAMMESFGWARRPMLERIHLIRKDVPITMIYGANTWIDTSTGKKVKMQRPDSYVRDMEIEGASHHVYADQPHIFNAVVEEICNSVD
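Assay system: mABHD4 protein; medium: HEPES pH 7.0, NaCl, Pluronic buffer; dosing: 8.92 µM, single dose; schedule: 45 min + 60 min at 25 °C; signal: FP readout, ex 525 nm / em 598 nm; read-out: normalized percent inhibition of probe labeling; repeats: single replicate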
rCAG binder conf = small molecules binding CAG repeat RNA – biochemical, fluorescence, confirmation; shares compounds with rCAG binder; r(CAG) RNA repeat, TO-PRO-1 dye displacement fluorescence; inhibition, % at 3 µM; 4,300 tested, 70% active;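 active = inhibition above a per-plate cutoff, the mean inhibition of sample wells plus 3 SD, cut at about 35% in these data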;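 also: loss of TO-PRO-1 fluorescence as compound displaces dye from 1x1 AA loop RNA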
DNA CAG counter = displacement of TO-PRO-1 from CAG DNA duplex, counter-screen for rCAG RNA repeat binder project, biochemical, fluorescence, TO-PRO-1 dye, d(CAG) DNA oligo | shares compounds with rCAG binder | 4,300 tested, 94% active | inhibition, % at 3 µM | d(CAG) DNA oligo TO-PRO-1 dye displacement;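 active = inhibition above its plate's cutoff, the mean test-well inhibition plus 3 SD, cut at about 4.8% in these data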;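 also: hits displace the dye from DNA and so lower well fluorescence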
DNA CAG DR = inhibitors of DNA CAG/GTC TO-PRO-1 complex, dose response, counter-screen for rCAG RNA repeat binder project, biochemical, fluorescence, TO-PRO-1 dye | shares compounds with rCAG binder | DNA CAG/GTC duplex TO-PRO-1 dye displacement fluorescence | IC50, µM | 250 tested, 20% active; in the data active = IC50 below about 10 µM
Numbers stand for hits; - = inactive; . = no result given.

SMILES	LEDGF integ inh	HTRA1 inh	rCAG binder	DAGLB inh	PRMT1 FP inh	mABHD4 FP	rCAG binder conf	DNA CAG counter	others
C=CCN(CC=C)Cc1c(O)ccc2c1oc(=O)c1ccccc12	-	-	-	-	-	-	.	.
O=C1c2cccnc2C(=O)N1CO	-	-	-	-	-	-	.	.
COc1cccc(NC(=O)CSc2nc3c(oc4ccccc43)c(=O)[nH]2)c1	-	-	54	-	-	-	45	15
O=C(O)C(Cc1ccccc1)n1cccc1 (stereo unspecified)	-	-	-	-	-	-	.	.
Fc1ccccc1/C=N/n1c(COc2ccccc2)n[nH]c1=S	-	-	-	-	-	-	.	.
Cc1cc(NS(=O)(=O)c2ccc(NC(=S)NC(=O)/C=C/c3ccccc3)cc2)no1	-	-	71.2	-	-	-	47.1	16.8
Cc1cccc(NC(=S)N(Cc2ccc(Br)cc2)Cc2ccc(C(=O)O)cc2)c1	-	-	-	-	-	-	.	.
O=C(COc1ccc(/C=N/NC(=O)c2ccccc2O)cc1)Nc1ccc([N+](=O)[O-])cc1	-	-	-	-	-	-	.	.
CC(C)Cc1nn2c(N)c(/C=C3\C=Nc4ccccc43)c(=O)nc2s1	-	-	38	-	-	-	62	21
CCOC(=O)C1=NN(c2ccccc2)C(=O)/C1=C\c1ccc(N(C)C)cc1	-	-	61	-	-	-	63	19
O=C(O)c1ccccc1O	-	-	-	-	-	-	.	.
CCOC(=O)c1ccc(-n2c(O)c(/C=N/NC(=O)C3COc4ccccc4O3)c3ccccc3c2=O)cc1 (stereo unspecified)	-	-	75	-	-	-	79	42
COc1ccc(/C=N/NS(=O)(=O)c2ccccc2)cc1OC	-	-	-	-	-	-	.	.
CCN(CC)S(=O)(=O)c1ccc(NS(=O)(=O)c2ccc(C)c(C)c2)cc1	-	-	-	-	-	-	.	.
O=C(NCC1CCCO1)c1onc(CSc2cccc3ccccc23)c1C(=O)O (stereo unspecified)	-	-	42.4	-	-	-	40.0	6.2
CCC(C)(C)NC(=O)C(c1ccc(C)o1)N(C(=O)c1csnn1)c1cccc(F)c1 (stereo unspecified)	-	-	-	-	-	-	.	.
O=C(O)C1CC2CCC1CC2 (stereo unspecified)	-	-	-	-	-	-	.	.
Cc1ccc(Cl)cc1N1CCN(C(=O)Cc2c(C(=O)O)[nH]c3ccc(Cl)cc23)CC1	-	-	74	-	-	-	84	55
Cc1cc(NC(=O)Cc2cccs2)no1	-	-	40	-	-	-	35	23
c1ccc(-c2nnc(-c3ccco3)o2)cc1	-	-	-	-	-	-	.	.
N/N=C(\c1ccccc1)C12CN3CN(CN(C3)C1)C2	-	-	-	-	-	-	.	.
Cc1ccc2[nH]c(C(=O)N/N=C/c3ccccc3C(=O)O)c(-c3ccccc3)c2c1	-	-	55	-	-	-	36	9.0
